Laboratory results published in ChEMBL document CHEMBL5335790, “Design, synthesis and biological evaluation of novel 2,4-thiazolidinedione derivatives able to target the human BAG3 protein” (Eur J Med Chem, 2023).
Active and inactive are the calls of the source. No cut-off for these calls is given here.

Tests used:
[1] = target: T1, BAG family molecular chaperone regulator 3 (Homo sapiens, UniProt O95817); assay: Binding affinity to CM4 sensorchip immobilized C-terminal His tagged human BAG3 transfected in HEK293T cells assessed as binding capacity at 50 uM by SPR analysis
T1 sequence (O95817 whole entry): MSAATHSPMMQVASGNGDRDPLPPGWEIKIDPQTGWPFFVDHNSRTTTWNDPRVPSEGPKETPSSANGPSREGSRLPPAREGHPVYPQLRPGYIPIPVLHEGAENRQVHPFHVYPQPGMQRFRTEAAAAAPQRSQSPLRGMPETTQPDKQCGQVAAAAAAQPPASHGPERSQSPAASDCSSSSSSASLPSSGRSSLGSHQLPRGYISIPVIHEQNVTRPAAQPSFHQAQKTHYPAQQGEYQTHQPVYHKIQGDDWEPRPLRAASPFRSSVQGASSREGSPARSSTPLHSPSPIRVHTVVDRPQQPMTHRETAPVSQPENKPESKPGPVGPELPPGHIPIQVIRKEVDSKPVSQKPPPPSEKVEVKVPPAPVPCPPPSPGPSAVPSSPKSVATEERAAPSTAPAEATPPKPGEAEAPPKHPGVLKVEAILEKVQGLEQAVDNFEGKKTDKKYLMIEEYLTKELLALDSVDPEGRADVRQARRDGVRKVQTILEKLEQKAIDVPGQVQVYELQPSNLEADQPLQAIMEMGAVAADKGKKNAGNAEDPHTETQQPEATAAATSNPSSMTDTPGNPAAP
In short: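 SPR screen on BAG3-His amine-coupled to a CM4 chip at 60 µg/mL in pH 2.8 acetate. Compound at 50 µM in PBS with 5% DMSO and 0.05% P20 was injected for 90 s at 30 µL/min, then washed. Chip regenerated with 10 mM glycine pH 3. Bound RU read at equilibrium against a void flow cell; 3–10 repeats, mean ± SEM.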

[2] = Cytotoxicity against PHA stimulated human PBMC cells assessed as cell growth inhibition incubated for 72 hrs by MTT assay; type: toxicity, cell-based
HD-MB03 [3] = assay: Induction of cell cycle arrest in human HD-MB03 cells assessed as accumulation of cells at G2/M phase at 10 uM incubated for 72 hrs by RNase/PI staining based cytofluorimetric analysis (reference value: 4.4%); type: functional
HD-MB03 [4] = assay: Induction of apoptosis in human HD-MB03 cells at 20 uM by Annexin V-FITC/PI staining based cytofluorimetric analysis; type: functional, cell-based; conditions: time 48-72 hrs, TDE = time-dependent effect
In short: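 HD-MB03 cells treated with 20 µM, then stained with annexin V-FITC and PI and analysed by flow cytometry. Mean ± SEM of three independent experiments; 2-way ANOVA with Tukey correction.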

HD-MB03 [5] = assay: Induction of apoptosis in human HD-MB03 cells assessed as membrane blebbing at 20 uM incubated for 24 hrs in presence of chloroquine by bright field imaging analysis; type: functional, cell-based
HD-MB03 [6] = assay: Sensitization of chemotherapy induced cytotoxicity against human HD-MB03 cells assessed as inhibition of cell growth at 1.25 uM incubated for 72 hrs in presence of 0.12 unit of vincristine, etoposide, cisplatin, cyclophosphamide by resazurin dye based analysis (reference value: 51.43 +/- 1.17%); type: functional
HD-MB03 [7] = assay: Sensitization of chemotherapy induced cytotoxicity against human HD-MB03 cells assessed as inhibition of cell growth at 1.25 uM incubated for 72 hrs in presence of 0.25 unit of vincristine, etoposide, cisplatin, cyclophosphamide by resazurin dye based analysis (reference value: 73.44 +/- 0.92%); type: functional
HD-MB03 [8] = assay: Sensitization of chemotherapy induced cytotoxicity against human HD-MB03 cells assessed as inhibition of cell growth at 1.25 uM incubated for 72 hrs in presence of 0.5 unit of vincristine, etoposide, cisplatin, cyclophosphamide by resazurin dye based analysis (reference value: 83.74+/- 0.54%); type: functional
HD-MB03 [9] = assay: Sensitization of chemotherapy induced cytotoxicity against human HD-MB03 cells assessed as inhibition of cell growth at 2.5 uM incubated for 72 hrs in presence of 0.12 unit of vincristine, etoposide, cisplatin, cyclophosphamide by resazurin dye based analysis (reference value: 51.43 +/- 1.17%); type: functional
HD-MB03 [10] = assay: Sensitization of chemotherapy induced cytotoxicity against human HD-MB03 cells assessed as inhibition of cell growth at 2.5 uM incubated for 72 hrs in presence of 0.5 unit of vincristine, etoposide, cisplatin, cyclophosphamide by resazurin dye based analysis (reference value: 83.74+/- 0.54%); type: functional
HD-MB03 [11] = assay: Sensitization of chemotherapy induced cytotoxicity against human HD-MB03 cells assessed as inhibition of cell growth at 2.5 uM incubated for 72 hrs in presence of 1 unit of vincristine, etoposide, cisplatin, cyclophosphamide by resazurin dye based analysis (reference value: 91.53 +/- 1.15%); type: functional
HD-MB03 [12] = assay: Sensitization of chemotherapy induced cytotoxicity against human HD-MB03 cells assessed as inhibition of cell growth at 2.5 uM incubated for 72 hrs in presence of 2 unit of vincristine, etoposide, cisplatin, cyclophosphamide by resazurin dye based analysis (reference value: 97.7 +/- 1.3%); type: functional
HD-MB03 [13] = assay: Sensitization of chemotherapy induced cytotoxicity against human HD-MB03 cells assessed as inhibition of cell growth at 5 uM incubated for 72 hrs in presence of 0.12 unit of vincristine, etoposide, cisplatin, cyclophosphamide by resazurin dye based analysis (reference value: 51.43 +/- 1.17%); type: functional
HD-MB03 [14] = assay: Sensitization of chemotherapy induced cytotoxicity against human HD-MB03 cells assessed as inhibition of cell growth at 5 uM incubated for 72 hrs in presence of 1 unit of vincristine, etoposide, cisplatin, cyclophosphamide by resazurin dye based analysis (reference value: 91.53 +/- 1.15%); type: functional
HD-MB03 [15] = assay: Sensitization of chemotherapy induced cytotoxicity against human HD-MB03 cells assessed as inhibition of cell growth at 10 uM incubated for 72 hrs in presence of 0.12 unit of vincristine, etoposide, cisplatin, cyclophosphamide by resazurin dye based analysis (reference value: 51.43 +/- 1.17%); type: functional
HD-MB03 [16] = assay: Sensitization of chemotherapy induced cytotoxicity against human HD-MB03 cells assessed as inhibition of cell growth at 10 uM incubated for 72 hrs in presence of 0.25 unit of vincristine, etoposide, cisplatin, cyclophosphamide by resazurin dye based analysis (reference value: 73.44 +/- 0.92%); type: functional
HD-MB03 [17] = assay: Sensitization of chemotherapy induced cytotoxicity against human HD-MB03 cells assessed as inhibition of cell growth at 20 uM incubated for 72 hrs in presence of 0.12 unit of vincristine, etoposide, cisplatin, cyclophosphamide by resazurin dye based analysis (reference value: 51.43 +/- 1.17%); type: functional
HD-MB03 [18] = assay: Sensitization of chemotherapy induced cytotoxicity against human HD-MB03 cells assessed as inhibition of cell growth at 20 uM incubated for 72 hrs in presence of 0.5 unit of vincristine, etoposide, cisplatin, cyclophosphamide by resazurin dye based analysis (reference value: 83.74+/- 0.54%); type: functional
HD-MB03 [19] = assay: Sensitization of chemotherapy induced cytotoxicity against human HD-MB03 cells assessed as inhibition of cell growth at 20 uM incubated for 72 hrs in presence of 1 unit of vincristine, etoposide, cisplatin, cyclophosphamide by resazurin dye based analysis (reference value: 91.53 +/- 1.15%); type: functional
HD-MB03 [20] = assay: Sensitization of chemotherapy induced cytotoxicity against human HD-MB03 cells assessed as inhibition of cell growth at 20 uM incubated for 72 hrs in presence of 2 unit of vincristine, etoposide, cisplatin, cyclophosphamide by resazurin dye based analysis (reference value: 97.7 +/- 1.3%); type: functional
HD-MB03 [21] = assay: Cytotoxicity against human HD-MB03 cells assessed as inhibition of cell growth at 20 uM incubated for 72 hrs by resazurin dye based analysis relative to control; type: functional
In short: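 Resazurin viability in HD-MB03 cells, 2000/well, single-agent arm of the 6x6 matrix. Inhibitor was added 24 h after seeding, in a 6-point 2-fold series, duplicates, two independent experiments. After 72 h exposure, resazurin was added at 44 µM final for 3 h at 37 °C and fluorescence read at 590 nm. Viability normalized to 1 µM bortezomib and 0.5% DMSO controls.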

[22] = target: T1, BAG family molecular chaperone regulator 3; assay: Binding affinity to C-terminal His tagged human BAG3 transfected in HEK293T cells assessed as protein-ligand complex formation by measuring saturated protein magnetization via intermolecular spin-diffusion at 125 uM by STD NMR experiment

With `CC(C(=O)N1CCOCC1)N1C(=O)S/C(=C\c2cccc(O)c2O)C1=O` (racemic) the Activity [1] was greater than 5 RU, the GI50 at 72 h [2] was greater than 100 µM and the Activity (HD-MB03 [3]) was 1.2%. The Activity (HD-MB03 [4]) was “Tde”, the Activity (HD-MB03 [5]) was “Active” and the inhibition at 1.25 µM (HD-MB03 [6]) was 47.7%. It also gave an inhibition at 1.25 µM (HD-MB03 [7]) of 70.3%, an inhibition at 1.25 µM (HD-MB03 [8]) of 82.7% and an inhibition at 2.5 µM (HD-MB03 [9]) of 53.4%. The inhibition at 2.5 µM (HD-MB03 [10]) was 83.3%, the inhibition at 2.5 µM (HD-MB03 [11]) was 92% and the inhibition at 2.5 µM (HD-MB03 [12]) was 95.4%. It also gave an inhibition at 5 µM (HD-MB03 [13]) of 62.3%, an inhibition at 5 µM (HD-MB03 [14]) of 92% and an inhibition at 10 µM (HD-MB03 [15]) of 75.8%. For the same molecule, the inhibition at 10 µM (HD-MB03 [16]) was 82.2%, the inhibition at 20 µM (HD-MB03 [17]) was 75% and the inhibition at 20 µM (HD-MB03 [18]) was 87.7%. The inhibition at 20 µM (HD-MB03 [19]) was 89.1%, the inhibition at 20 µM (HD-MB03 [20]) was 90.5% and the inhibition at 20 µM (HD-MB03 [21]) was 52.9%. The Activity [22] was “Active”.
